This passage reports Ki results from ChEMBL document CHEMBL1134227, “The design of phenylglycine containing benzamidine carboxamides as potent and selective inhibitors of factor Xa” (Bioorg Med Chem Lett, 2001).

Test [1] has as its target Coagulation factor X (Homo sapiens, UniProt P00742). The test can be described thus: Binding affinity against human coagulation factor Xa. An outline of the steps: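 Human fXa at 100 pM final with Pefachrome-FXA substrate, in 100 mM phosphate buffer with 0.1% bovine serum albumin at pH 7.4. Compounds were taken from Me₂SO stocks into the buffer.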
The target in test [2] is Prothrombin (Homo sapiens, UniProt P00734). The test can be described thus: Affinity for human thrombin. An outline of the steps:
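Chromogenic assay with 1 nM human thrombin and Pefachrome-TH substrate, in 100 mM phosphate buffer with 0.1% bovine serum albumin at pH 7.4. Compounds were dissolved in Me₂SO and diluted into the buffer. Hydrolysis was followed as the rise in optical density at 405 on a microplate reader.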

Test [3] addresses Serine protease 1 (Homo sapiens, UniProt P07477). Nature of the test: Binding affinity against human trypsin. Put shortly: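 Human trypsin at 1 nM final with Pefachrome-TRY chromogenic substrate, in 100 mM phosphate, 0.1% bovine serum albumin, pH 7.4. Test compounds were dissolved in Me₂SO and diluted into the assay buffer. The read-out was the optical density increase at 405 from substrate cleavage.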

“And” between values parts separate entries of the source, which are not always exact repeats. Equal entries are not always repeated.

Sequence of Serine protease 1 (P07477 whole entry): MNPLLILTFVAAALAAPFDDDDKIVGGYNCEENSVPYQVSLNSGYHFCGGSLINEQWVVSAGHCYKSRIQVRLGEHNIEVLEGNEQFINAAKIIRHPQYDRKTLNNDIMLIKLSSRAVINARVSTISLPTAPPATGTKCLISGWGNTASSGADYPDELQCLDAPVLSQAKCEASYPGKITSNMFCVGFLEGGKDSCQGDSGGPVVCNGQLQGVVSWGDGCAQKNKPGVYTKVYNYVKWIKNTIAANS
Sequence of Coagulation factor X (P00742 41-179 limits assumed): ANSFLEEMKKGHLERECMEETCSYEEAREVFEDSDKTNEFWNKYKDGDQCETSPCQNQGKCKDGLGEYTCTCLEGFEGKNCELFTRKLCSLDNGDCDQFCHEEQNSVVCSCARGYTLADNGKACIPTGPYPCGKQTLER
Sequence of Coagulation factor X (P00742 235-488 limits assumed): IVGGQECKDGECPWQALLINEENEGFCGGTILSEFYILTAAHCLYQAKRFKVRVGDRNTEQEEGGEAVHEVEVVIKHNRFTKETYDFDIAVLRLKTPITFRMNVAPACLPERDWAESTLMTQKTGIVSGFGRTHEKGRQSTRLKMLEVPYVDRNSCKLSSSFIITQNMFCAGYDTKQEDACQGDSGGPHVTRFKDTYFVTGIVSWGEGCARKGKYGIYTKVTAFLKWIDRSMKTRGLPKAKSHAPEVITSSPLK

For the compound `N=C(N)c1cccc(C(=O)N[C@@H](C(=O)N2CCC(Cc3ccccc3)CC2)c2ccccc2)c1`, the Ki (commonly a dissociation constant, usually derived from enzyme kinetics or from competition with a known ligand) is 30 nM in test [1], 1350 nM in test [2] and 650 nM in test [3].
Turning to `CSCC[C@@H](NC(=O)c1cccc(C(=N)N)c1)C(=O)NCC1CCC(CN)CC1` (stereo partly specified), the Ki in test [1] amounted to 2300 nM; in test [3], 10000 nM.
With `N=C(N)c1cccc(C(=O)N[C@@H](C(=O)N2CCN(C(=O)c3ccccc3)CC2)c2ccccc2)c1`, the Ki in test [2] amounted to 7940 nM; in test [3], 460 nM.
With `N=C(N)c1cccc(C(=O)N[C@@H](C(=O)N2CCN(c3ccncc3)CC2)c2ccccc2)c1`, the Ki in test [1] was 13 nM; in test [2], 17800 nM; in test [3] it was 560 nM.
On to `N=C(N)c1cccc(C(=O)N[C@H](Cc2ccccc2)C(=O)NCC2CCC(CN)CC2)c1` (stereo partly specified), for which the inhibition constant (Ki) in test [1] is 25700 nM; in test [3], 17400 nM.
For `N=C(N)c1cccc(C(=O)NC(C(=O)NCC2CCC(CN)CC2)c2ccc(Cl)cc2)c1` (stereo unspecified) the same measures were 2500 nM and 6000 nM.
On the same counts, the results for `N=C(N)c1cccc(C(=O)NC(C(=O)NCC2CCC(CN)CC2)c2cccc(Cl)c2)c1` (stereo in doubt; 9) are 300 nM and 3900 nM.
For `N=C(N)c1cccc(C(=O)N[C@@H](C(=O)NCc2ccccc2)c2ccccc2)c1`, the Ki in test [1] was 910 nM; in test [2] it was 8500 nM; in test [3] it was 5400 nM.
For `CC(C)[C@H](NC(=O)c1cccc(C(=N)N)c1)C(=O)NCC1CCC(CN)CC1` (stereo partly specified), the Ki amounted to 38000 nM in test [1] and 12600 nM in test [3].
On the same counts, the results for `N=C(N)c1cccc(C(=O)NC(C(=O)NCC2CCC(CN)CC2)c2cccc(Cl)c2)c1` (stereo in doubt; 11) are 300 nM and 5100 nM.
On the same counts, the results for `N=C(N)c1cccc(C(=O)N[C@@H](C(=O)NCCCc2ccccc2)c2ccccc2)c1` are 145 nM and 2200 nM.
For `N=C(N)c1cccc(C(=O)N[C@@H](C(=O)N2CCC(C(=O)c3ccc(F)cc3)CC2)c2ccccc2)c1`, the Ki in test [1] came out at 10 nM; in test [2], 1180 nM; in test [3] it was 540 nM.
As to `N=C(N)c1cccc(C(=O)N[C@H](C(=O)NCC2CCC(CN)CC2)C2CCCCC2)c1` (stereo partly specified), the inhibition constant (Ki) in test [1] stood at 7800 nM; in test [3], 3600 nM.
As for `N=C(N)c1cccc(C(=O)N[C@@H](C(=O)N2CCN(c3ccccc3)CC2)c2ccccc2)c1`, the Ki in test [1] came out at 16 nM; in test [2], 1740 nM; in test [3] it was 340 nM.
For the compound `N=C(N)c1cccc(C(=O)NC(C(=O)NCC2CCC(CN)CC2)c2ccccc2)c1` (stereo unspecified), the Ki in test [2] is 6500 nM; in test [3], 4500 nM and 5600 nM.
As for `N=C(N)c1cccc(C(=O)N[C@@H](C(=O)N2CCN(Cc3ccccc3)CC2)c2ccccc2)c1`, the results for the Ki in test [1], in test [2] and in test [3] were 120 nM, 7940 nM and 2200 nM, respectively.
As to `Cc1ccc(CNC(=O)[C@H](NC(=O)c2cccc(C(=N)N)c2)c2ccccc2)cc1`, the results for the inhibitory constant (Ki) in test [1] and in test [3] were 42 nM and 4900 nM, respectively.
For `N=C(N)c1cccc(C(=O)NC(C(=O)NCC2CCC(CN)CC2)c2ccc(-c3ccccc3)cc2)c1` (stereo unspecified) the same measures were 800 nM and 1100 nM.
On the same counts, the results for `N=C(N)c1cccc(C(=O)NC(C(=O)NCC2CCC(CN)CC2)c2cccc3ccccc23)c1` (stereo unspecified) are 100 nM and 2100 nM.
Turning to `N=C(N)c1cccc(C(=O)N[C@@H](C(=O)NCc2ccc(CN)cc2)c2ccccc2)c1`, the inhibitory constant (Ki) was 500 nM in test [1], 26000 nM in test [2] and 4100 nM in test [3].
Take `CSCC[C@H](NC(=O)c1cccc(C(=N)N)c1)C(=O)NCC1CCC(CN)CC1` (stereo partly specified): the values for the Ki in test [1] and in test [3] were 10500 nM and 7900 nM, respectively.
For the compound `N=C(N)c1cccc(C(=O)N[C@@H](C(=O)NCCc2ccccc2)c2ccccc2)c1`, the Ki in test [1] was found to be 850 nM; in test [2], 3100 nM; in test [3] it was 3300 nM.
As for `CC(C)[C@@H](NC(=O)c1cccc(C(=N)N)c1)C(=O)NCC1CCC(CN)CC1` (stereo partly specified), the Ki in test [3] was 16200 nM.
For the compound `N=C(N)c1cccc(C(=O)N[C@@H](Cc2ccccc2)C(=O)NCC2CCC(CN)CC2)c1` (stereo partly specified), the results for the Ki in test [1] and in test [3] were 33900 nM and 12600 nM, respectively.
With `COc1ccc(CNC(=O)[C@H](NC(=O)c2cccc(C(=N)N)c2)c2ccccc2)cc1`, the Ki in test [1] worked out at 28 nM; in test [2] it was 2300 nM; in test [3], 5500 nM.
For `N=C(N)c1cccc(C(=O)N[C@@H](C(=O)N2CCN(c3ccc(F)cc3)CC2)c2ccccc2)c1` the same measures were 15 nM, 3800 nM and 1260 nM.
For the compound `N=C(N)c1cccc(C(=O)N[C@@H](C(=O)N2CCC(C(=O)c3ccccc3)CC2)c2ccccc2)c1`, the Ki in test [2] was found to be 1260 nM; in test [3], 320 nM.
`N=C(N)c1cccc(C(=O)NCC(=O)NCC2CCC(CN)CC2)c1` (stereo unspecified) registered a Ki in test [3] of 23000 nM.
With `N=C(N)c1cccc(C(=O)N[C@@H](C(=O)NCC2CCC(CN)CC2)C2CCCCC2)c1` (stereo partly specified), the Ki in test [1] was found to be 500 nM; in test [3] it was 8500 nM.
